Activity calls are given as the source filed them.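 Rule for the calls: active = fitted curve reaches a 35% absorbance drop at both wavelengths in duplicate, with AC35 under 50 µM; inactive = the rest, including signal rising instead of falling.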
Test system: not listed separately
Assay: P. aeruginosa growth delay with EDDHA chelator – PAK wild type, OD405, dry powder, set 2, dose response (AID 624106)
Details: P. aeruginosa PAK + EDDHA, OD405 pyoverdine, 28 h; at 100 µM (top of the series)
In short: (§1)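 System: WT P. aeruginosa PAK. Medium: succinate M9 medium, pH 7.0, with 2 µM EDDHA iron chelator. Doses: compound dose series, final 15 nM up to 100 µM. Schedule: 28 h exposure, 30 °C, humid.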
In the case of CCCCC(C#N)c1ccc(Cl)cc1 (centres undefined), the activity change, negative = inhibition is reported as -7.02% (inactive).
For CCCCC(C#N)c1ccccn1 (centres undefined), the activity change, negative = inhibition was -4.26% (inactive).
For CCCCC(C#N)c1ccc(F)cc1 (centres undefined), the activity change, negative = inhibition was -5.09% (inactive).
In the case of CCCCC(C#N)c1ccc(F)cn1 (centres undefined), the activity change, negative = inhibition is reported as -12.4% (inactive).
With COCCC(C#N)c1ccc(Cl)cc1 (centres undefined) the activity change, negative = inhibition was -2.12% (inactive).
For COCCOCCC(C#N)c1ccc(Cl)cc1 (centres undefined), the activity change, negative = inhibition was -2.61% (inactive).
With COCCOCCC(C#N)c1ccc(F)cc1 (centres undefined) the activity change, negative = inhibition was -8.85% (inactive).
With N#CC(c1ccc(C(F)(F)F)c(Cl)n1)c1ccccc1OC(F)(F)F (centres undefined) the activity change, negative = inhibition was -16% (inactive).
In the case of CN(C)CCCC(C#N)c1ccc(Cl)cc1 (centres undefined), the activity change, negative = inhibition is reported as -3.43% (inactive).
In the case of CN(C)CCCC(C#N)c1ccc(F)cc1 (centres undefined), the activity change, negative = inhibition is reported as -12.9% (inactive).
For CCCCC(C#N)c1ccc(Cl)cn1 (centres undefined), the activity change, negative = inhibition was -7.7% (inactive).
With COCCNC(C#N)c1ccc(Cl)cc1 (centres undefined) the activity change, negative = inhibition was -12.1% (inactive).
In the case of CCCCC(c1ccc(Cl)cc1)c1nn[nH]n1 (centres undefined), the activity change, negative = inhibition is reported as -8.03% (inactive).
For Clc1ccc(C(c2cccc(Cl)n2)c2nn[nH]n2)cc1 (centres undefined), the activity change, negative = inhibition was 11.9% (inactive).
With N#CC1c2ccc(Cl)cc2CCc2cccnc21 (centres undefined) the activity change, negative = inhibition was -13.8% (inactive).

Test system: P. aeruginosa PAK + EDDHA, OD405 pyoverdine, 28 h
Assay: as above
Details: not given
In short: as §1
In the case of COCCC(C#N)c1ccc(F)cc1 (centres undefined), the AC35 is reported as > 100 µM (inactive).
In the case of N#Cc1cccc(C(C#N)c2ccc(F)cc2)n1 (centres undefined), the AC35 is reported as > 100 µM (inactive).
N#CC(c1ccc(Cl)cc1)c1cccc(C(F)(F)F)n1 (centres undefined) gave an AC35 of 19.3 µM.
With N#CC(c1ccc(Cl)cc1)N1CCCC1 (centres undefined) the AC35 was > 100 µM (inactive).
N#CC(c1cccc(Cl)n1)c1ccc(Cl)cc1F (centres undefined) showed an AC35 of 25.9 µM.
For N#CC(c1ccc(Cl)cc1)c1ccccn1 (centres undefined), the AC35 was > 100 µM (inactive).
Work on N#CC(c1ccc(Cl)cc1)c1cccc(Cl)n1 (centres undefined) yielded an AC35 of 67 µM.
For N#CC(c1ccc(F)cc1)c1cccc(C(F)(F)F)n1 (centres undefined), the AC35 was 45.4 µM.
N#CC(c1cccc(C(F)(F)F)n1)c1ccc(Cl)cc1F (centres undefined) gave an AC35 of 18.8 µM.
